Source: ChEMBL document CHEMBL1151448, “Comparative antianaerobic activities of doripenem determined by MIC and time-kill analysis” (2008)
In brackets after ≈: the same amount, converted by molar mass.

Assays:
Assay type in all cases: functional
Bacteroides fragilis [1] = assay: Antimicrobial activity against beta lactamase-positive Bacteroides fragilis isolated from intra-abdominal infection and pelvic inflammatory disease patients after 48 hrs by agar dilution method
Method in brief: (§1)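 CLSI agar dilution on brucella blood agar supplemented with laked sheep blood, hemin and vitamin K. Inocula of about 1 × 10^5 CFU/spot were applied by Steers replicator, and plates were incubated 48 h at 35°C in an anaerobic glove box. MIC was the concentration giving marked growth reduction versus the anaerobic control plate. QC strains were included each run, and β-lactamase was detected by Cefinase disk.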

[2] = system: Bacteroides thetaiotaomicron; assay: Antimicrobial activity against beta lactamase-positive Bacteroides thetaiotaomicron isolated from intra-abdominal infection and pelvic inflammatory disease patients after 48 hrs by agar dilution method; method in brief: as §1
Bacteroides fragilis [3] = assay: Antimicrobial activity against beta lactamase-positive Bacteroides fragilis isolated from intra-abdominal infection and pelvic inflammatory disease patients after 48 hrs by time kill analysis
Method in brief: (§2)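 The MIC was read by inspecting macrodilution time-kill tubes. Vials held prereduced brucella broth with 5% laked horse blood cells, hemin 5 μg/ml and vitamin K1 1 μg/ml. Final inoculum was 10^6–10^7 CFU/ml, prepared inside the anaerobe chamber. Vials were incubated 48 h at 35°C in a shaking water bath.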

[4] = system: Bacteroides thetaiotaomicron; assay: Antimicrobial activity against beta lactamase-positive Bacteroides thetaiotaomicron isolated from intra-abdominal infection and pelvic inflammatory disease patients after 48 hrs by time kill analysis; method in brief: as §2
Prevotella intermedia [5] = assay: Antimicrobial activity against beta lactamase-positive Prevotella intermedia isolated from intra-abdominal infection and pelvic inflammatory disease patients after 48 hrs by time kill analysis; method in brief: as §2
Finegoldia magna [6] = assay: Antimicrobial activity against beta lactamase-positive Finegoldia magna isolated from intra-abdominal infection and pelvic inflammatory disease patients after 48 hrs by time kill analysis; method in brief: as §2
Fusobacterium nucleatum [7] = assay: Antimicrobial activity against beta lactamase-positive Fusobacterium nucleatum isolated from intra-abdominal infection and pelvic inflammatory disease patients after 48 hrs by time kill analysis; method in brief: as §2
Clostridium perfringens [8] = assay: Antimicrobial activity against Clostridium perfringens isolated from intra-abdominal infection and pelvic inflammatory disease patients after 48 hrs by time kill analysis
Method in brief: (§3)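 Macrodilution in prereduced brucella broth with 5% laked horse blood cells, 5 μg/ml hemin and 1 μg/ml vitamin K1. Final inoculum 10^6 to 10^7 CFU/ml, prepared inside the anaerobe chamber. Vials incubated 48 h at 35°C in a shaking water bath. MIC read by inspecting the time-kill tubes, alongside an antibiotic-free growth control.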

Clostridioides difficile [9] = assay: Antimicrobial activity against Clostridium difficile isolated from intra-abdominal infection and pelvic inflammatory disease patients after 48 hrs by time kill analysis; method in brief: as §3
Bacteroides ovatus = assay: Antimicrobial activity against beta lactamase-positive Bacteroides ovatus isolated from intra-abdominal infection and pelvic inflammatory disease patients after 48 hrs by agar dilution method; method in brief: as §1
Phocaeicola vulgatus = assay: Antimicrobial activity against beta lactamase-positive Bacteroides vulgatus isolated from intra-abdominal infection and pelvic inflammatory disease patients after 48 hrs by agar dilution method; method in brief: as §1
[10] = system: Parabacteroides distasonis; assay: Antimicrobial activity against beta lactamase-positive Bacteroides distasonis isolated from intra-abdominal infection and pelvic inflammatory disease patients after 48 hrs by agar dilution method; method in brief: as §1
Prevotella bivia = assay: Antimicrobial activity against beta lactamase-positive Prevotella bivia isolated from intra-abdominal infection and pelvic inflammatory disease patients after 48 hrs by agar dilution method; method in brief: as §1
Prevotella disiens = assay: Antimicrobial activity against beta lactamase-positive Prevotella disiens isolated from intra-abdominal infection and pelvic inflammatory disease patients after 48 hrs by agar dilution method; method in brief: as §1
Prevotella intermedia [11] = assay: Antimicrobial activity against beta lactamase-positive Prevotella intermedia isolated from intra-abdominal infection and pelvic inflammatory disease patients after 48 hrs by agar dilution method; method in brief: as §1
Prevotella nigrescens = assay: Antimicrobial activity against beta lactamase-positive Prevotella nigrescens isolated from intra-abdominal infection and pelvic inflammatory disease patients after 48 hrs by agar dilution method; method in brief: as §1
[12] = system: Prevotella melaninogenica; assay: Antimicrobial activity against beta lactamase-positive Prevotella melaninogenica isolated from intra-abdominal infection and pelvic inflammatory disease patients after 48 hrs by agar dilution method; method in brief: as §1
Prevotella denticola = assay: Antimicrobial activity against beta lactamase-positive Prevotella denticola isolated from intra-abdominal infection and pelvic inflammatory disease patients after 48 hrs by agar dilution method; method in brief: as §1
Prevotella corporis = assay: Antimicrobial activity against beta lactamase-positive Prevotella corporis isolated from intra-abdominal infection and pelvic inflammatory disease patients after 48 hrs by agar dilution method; method in brief: as §1
Prevotella buccae = assay: Antimicrobial activity against beta lactamase-positive Prevotella buccae isolated from intra-abdominal infection and pelvic inflammatory disease patients after 48 hrs by agar dilution method; details: Segatella buccae; method in brief: as §1
[13] = system: Porphyromonas asaccharolytica; assay: Antimicrobial activity against Porphyromonas asaccharolyticus isolated from intra-abdominal infection and pelvic inflammatory disease patients after 48 hrs by agar dilution method; method in brief: as §1
Porphyromonas gingivalis = assay: Antimicrobial activity against Porphyromonas gingivalis isolated from intra-abdominal infection and pelvic inflammatory disease patients after 48 hrs by agar dilution method; method in brief: as §1
Porphyromonas levii = assay: Antimicrobial activity against Porphyromonas levii isolated from intra-abdominal infection and pelvic inflammatory disease patients after 48 hrs by agar dilution method; method in brief: as §1
Fusobacterium nucleatum [14] = assay: Antimicrobial activity against beta lactamase-positive Fusobacterium nucleatum isolated from intra-abdominal infection and pelvic inflammatory disease patients after 48 hrs by agar dilution method; method in brief: as §1
[15] = system: Fusobacterium necrophorum; assay: Antimicrobial activity against Fusobacterium necrophorum isolated from intra-abdominal infection and pelvic inflammatory disease patients after 48 hrs by agar dilution method; method in brief: as §1
Fusobacterium varium = assay: Antimicrobial activity against Fusobacterium varium isolated from intra-abdominal infection and pelvic inflammatory disease patients after 48 hrs by agar dilution method; method in brief: as §1
Fusobacterium mortiferum = assay: Antimicrobial activity against beta lactamase-positive Fusobacterium mortiferum isolated from intra-abdominal infection and pelvic inflammatory disease patients after 48 hrs by agar dilution method; method in brief: as §1
Finegoldia magna [16] = assay: Antimicrobial activity against Finegoldia magna isolated from intra-abdominal infection and pelvic inflammatory disease patients after 48 hrs by agar dilution method; method in brief: as §1
Parvimonas micra = assay: Antimicrobial activity against Micromonas micros isolated from intra-abdominal infection and pelvic inflammatory disease patients after 48 hrs by agar dilution method; method in brief: as §1
[17] = system: Peptostreptococcus anaerobius; assay: Antimicrobial activity against Peptostreptococcus anaerobius isolated from intra-abdominal infection and pelvic inflammatory disease patients after 48 hrs by agar dilution method; method in brief: as §1
Anaerococcus prevotii = assay: Antimicrobial activity against Anaerococcus prevotii isolated from intra-abdominal infection and pelvic inflammatory disease patients after 48 hrs by agar dilution method; method in brief: as §1
Anaerococcus tetradius = assay: Antimicrobial activity against Anaerococcus tetradius isolated from intra-abdominal infection and pelvic inflammatory disease patients after 48 hrs by agar dilution method; method in brief: as §1
[18] = system: Peptoniphilus asaccharolyticus; assay: Antimicrobial activity against Peptoniphilus asaccharolyticus isolated from intra-abdominal infection and pelvic inflammatory disease patients after 48 hrs by agar dilution method; method in brief: as §1
Clostridium perfringens [19] = assay: Antimicrobial activity against Clostridium perfringens isolated from intra-abdominal infection and pelvic inflammatory disease patients after 48 hrs by agar dilution method
Method in brief: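 CLSI agar dilution on brucella blood agar supplemented with laked sheep blood, hemin and vitamin K. Inoculum about 1 × 10^5 CFU/spot, applied by Steers replicator. Plates incubated 48 h at 35°C in an anaerobic glove box. MIC is the concentration giving marked growth reduction versus the anaerobic control plate. Standard QC strains included in each run.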

Clostridioides difficile [20] = assay: Antimicrobial activity against Clostridium difficile isolated from intra-abdominal infection and pelvic inflammatory disease patients after 48 hrs by agar dilution method; method in brief: as §1
[Clostridium] innocuum = Antimicrobial activity against Clostridium innocuum isolated from intra-abdominal infection and pelvic inflammatory disease patients after 48 hrs by agar dilution method; method in brief: as §1
Thomasclavelia ramosa = assay: Antimicrobial activity against Clostridium ramosum isolated from intra-abdominal infection and pelvic inflammatory disease patients after 48 hrs by agar dilution method; method in brief: as §1
[21] = system: Paraclostridium bifermentans; assay: Antimicrobial activity against Clostridium bifermentans isolated from intra-abdominal infection and pelvic inflammatory disease patients after 48 hrs by agar dilution method; method in brief: as §1
[22] = system: Enterocloster clostridioformis; assay: Antimicrobial activity against Clostridium clostridioforme isolated from intra-abdominal infection and pelvic inflammatory disease patients after 48 hrs by agar dilution method; method in brief: as §1
[23] = system: Paeniclostridium sordellii; assay: Antimicrobial activity against Clostridium sordellii isolated from intra-abdominal infection and pelvic inflammatory disease patients after 48 hrs by agar dilution method; details: Paraclostridium sordellii; method in brief: as §1
[24] = system: Clostridium paraputrificum; assay: Antimicrobial activity against Clostridium paraputrificum isolated from intra-abdominal infection and pelvic inflammatory disease patients after 48 hrs by agar dilution method; method in brief: as §1
Clostridium cadaveris = assay: Antimicrobial activity against Clostridium cadaveris isolated from intra-abdominal infection and pelvic inflammatory disease patients after 48 hrs by agar dilution method; method in brief: as §1

## Cc1ncc([N+](=O)[O-])n1CCO [METRONIDAZOLE]
Bacteroides fragilis [1]
  MIC50: 1 mg/L (≈ 5.84 µM)
  MIC90: 1 mg/L (≈ 5.84 µM)
[2]
  MIC50: 1 mg/L (≈ 5.84 µM)
  MIC90: 1 mg/L (≈ 5.84 µM)
Bacteroides fragilis [3]
  MIC: 2 mg/L (≈ 11.7 µM)
[4]
  MIC: 1 mg/L (≈ 5.84 µM)
Prevotella intermedia [5]
  MIC: 0.5 mg/L (≈ 2.92 µM)
Finegoldia magna [6]
  MIC: 1 mg/L (≈ 5.84 µM)
Fusobacterium nucleatum [7]
  MIC: 0.016 mg/L (≈ 0.0935 µM)
Clostridium perfringens [8]
  MIC: 2 mg/L (≈ 11.7 µM)
Clostridioides difficile [9]
  MIC: 0.5 mg/L (≈ 2.92 µM)
Bacteroides ovatus
  MIC50: 1 mg/L (≈ 5.84 µM)
  MIC90: 2 mg/L (≈ 11.7 µM)
Phocaeicola vulgatus
  MIC50: 0.5 mg/L (≈ 2.92 µM)
  MIC90: 1 mg/L (≈ 5.84 µM)
[10]
  MIC: 1 mg/L (≈ 5.84 µM)
  MIC50: 1 mg/L (≈ 5.84 µM)
  MIC90: 1 mg/L (≈ 5.84 µM)
Prevotella bivia
  MIC50: 2 mg/L (≈ 11.7 µM)
  MIC90: 2 mg/L (≈ 11.7 µM)
Prevotella disiens
  MIC: 0.5 mg/L (≈ 2.92 µM)
  MIC50: 0.5 mg/L (≈ 2.92 µM)
  MIC90: 2 mg/L (≈ 11.7 µM)
Prevotella intermedia [11]
  MIC50: 0.5 mg/L (≈ 2.92 µM)
  MIC90: 2 mg/L (≈ 11.7 µM)
Prevotella nigrescens
  MIC50: 0.5 mg/L (≈ 2.92 µM)
  MIC90: 1 mg/L (≈ 5.84 µM)
[12]
  MIC50: 0.5 mg/L (≈ 2.92 µM)
  MIC90: 1 mg/L (≈ 5.84 µM)
Prevotella denticola
  MIC50: 0.5 mg/L (≈ 2.92 µM)
  MIC90: 1 mg/L (≈ 5.84 µM)
Prevotella corporis
  MIC50: 0.5 mg/L (≈ 2.92 µM)
  MIC90: 1 mg/L (≈ 5.84 µM)
Prevotella buccae
  MIC50: 1 mg/L (≈ 5.84 µM)
  MIC90: 1 mg/L (≈ 5.84 µM)
[13]
  MIC: ≤ 0.125 mg/L
Porphyromonas gingivalis
  MIC: ≤ 0.125 mg/L
Porphyromonas levii
  MIC: ≤ 0.125 mg/L
Fusobacterium nucleatum [14]
  MIC: ≤ 0.125 mg/L
  MIC50: ≤ 0.125 mg/L
  MIC90: ≤ 0.125 mg/L
[15]
  MIC: ≤ 0.125 mg/L
  MIC50: ≤ 0.125 mg/L
  MIC90: ≤ 0.125 mg/L
Fusobacterium varium
  MIC50: 0.25 mg/L (≈ 1.46 µM)
  MIC90: 0.5 mg/L (≈ 2.92 µM)
Fusobacterium mortiferum
  MIC: ≤ 0.125 mg/L
  MIC50: ≤ 0.125 mg/L
  MIC90: ≤ 0.125 mg/L
Finegoldia magna [16]
  MIC50: 0.5 mg/L (≈ 2.92 µM)
  MIC90: 1 mg/L (≈ 5.84 µM)
Parvimonas micra
  MIC50: 0.25 mg/L (≈ 1.46 µM)
  MIC90: 0.5 mg/L (≈ 2.92 µM)
[17]
  MIC50: 0.5 mg/L (≈ 2.92 µM)
  MIC90: 1 mg/L (≈ 5.84 µM)
Anaerococcus prevotii
  MIC: 0.25 mg/L (≈ 1.46 µM)
Anaerococcus tetradius
  MIC50: 2 mg/L (≈ 11.7 µM)
[18]
  MIC50: 1 mg/L (≈ 5.84 µM)
  MIC90: 1 mg/L (≈ 5.84 µM)
Clostridium perfringens [19]
  MIC50: 1 mg/L (≈ 5.84 µM)
  MIC90: 2 mg/L (≈ 11.7 µM)
Clostridioides difficile [20]
  MIC50: 0.5 mg/L (≈ 2.92 µM)
  MIC90: 0.5 mg/L (≈ 2.92 µM)
[Clostridium] innocuum
  MIC50: 1 mg/L (≈ 5.84 µM)
Thomasclavelia ramosa
  MIC50: 2 mg/L (≈ 11.7 µM)
[21]
  MIC: 0.25 mg/L (≈ 1.46 µM)
[22]
  MIC: ≤ 0.125 mg/L
[23]
  MIC: 0.5 mg/L (≈ 2.92 µM)
[24]
  MIC: 0.5 mg/L (≈ 2.92 µM)
Clostridium cadaveris
  MIC: 0.25 mg/L (≈ 1.46 µM)
